According to ChEMBL document CHEMBL2150923, “Synthesis and biological evaluation of 2,3-diarylimidazo[1,2-a]pyridines as antileishmanial agents” (Eur J Med Chem, 2012):
Activity calls are given as the source filed them. No cut-off for these calls is given here.

What was measured:
[1] = Inhibition of pig brain CK1delta/epsilon using RRKHAAIGpSAYSITA as substrate and [32gammaP]ATP after 30 mins by scintillation counting; set-up: species or system Sus scrofa
Procedure, shortened: (§1)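 Kinase reactions at 30 °C for 30 min with 15 µM [γ-33P]ATP and 25 µM CKS peptide, in buffer A (Mops pH 7.2, EGTA, MgCl2, DTT, vanadate). Porcine-brain CK1δ/ε was run in three-fold diluted buffer A. LmCK1.2 was His-tagged, expressed in E. coli and cobalt-purified. Reactions were spotted on P81 paper, washed in 1% phosphoric acid, and counted by scintillation. After blank subtraction, activity is expressed as % of the uninhibited maximum, with DMSO controls.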

[2] = Methanol-buffer partition coefficient, log D of the compound by RP-HPLC analysis at pH 7.5; type: physicochemical
Procedure, shortened: (§2)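 Log D was determined by RP-HPLC on a C18 column with methanol and aqueous buffer: 0.01 M acetic acid for pH 4.5, and 0.01 M ammonium acetate for […]. Dead time was taken from thiourea. Extrapolated log kw was calibrated against 30 OECD reference substances, and log D read by interpolation for each pH.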

[3] = Inhibition of Leishmania major recombinant His-tagged CK1.2 using RRKHAAIGpSAYSITA as substrate and [32gammaP]ATP after 30 mins by scintillation counting; procedure, shortened: as §1
[4] = Methanol-buffer partition coefficient, log D of the compound by RP-HPLC analysis at pH 4.5; type: physicochemical; procedure, shortened: as §2
[5] = test system: Leishmania major; assay: Antileishmanial activity against amastigote form of Leishmania major MHOM/IL/81/BNI infected in Balb/c mouse peritoneal macrophages assessed as inhibition of intracellular amastigote burden at 10 uM […] by May-Grunwald-Geimsa staining; type: functional
Procedure, shortened: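 Peritoneal macrophages from Balb/c mice at 1.5×10^5 cells/mL in RPMI 1640 + 15% FBS on glass slides, allowed to attach for 24 h (37 °C, 5% CO2). They were then infected with stationary-phase promastigotes (1.5×10^5/mL) for 24 h, washed, and exposed to 10 µM compound. Medium plus drug was renewed at 48 h. After 2 more days, cells were methanol-fixed, Giemsa-stained, and amastigotes counted per 100 macrophages in duplicate wells.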

[6] = test system: HeLa; assay: Cytotoxicity against human HeLa cells after 96 hrs by resazurin-based spectrofluorimetric method; type: cell-based
Procedure, shortened: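 HeLa cells in RPMI 1640 + 10% serum were seeded at 10^5/mL and incubated 24 h at 37 °C, 5% CO2. Compound dilutions were then added in duplicate, with DMSO at most 1% final. After 96 h, resazurin was added; after a further 3 h at 37 °C, fluorescence was read at ex 550/em 590 nm.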

[7] = Selectivity index, ratio of IC50 for human HeLa cells to IC50 for promastigote form of Leishmania major MHOM/IL/81/BNI; type: toxicity, cell-based; details: read-out: Ratio IC50
[8] = test system: Leishmania major; assay: Antileishmanial activity against promastigote form of Leishmania major MHOM/IL/81/BNI after 96 hrs by resazurin-based spectrofluorimetric method; type: functional, organism-based
Procedure, shortened: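 Promastigotes were maintained in Schneider's medium + 13% heat-inactivated FBS at 26 °C. They were seeded at 10^6/mL and exposed to compound for 96 h at 26 °C; DMSO was at most 1% final. Resazurin was added 4 h before reading, with fluorescence at ex 550/em 590 nm. IC50 values are means of at least three determinations.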

[9] = test system: Leishmania major; assay: Inhibition of Leishmania major PKC
[10] = test system: Leishmania major; assay: Antileishmanial activity against amastigote form of Leishmania major MHOM/IL/81/BNI infected in Balb/c mouse peritoneal macrophages assessed as inhibition of intracellular amastigote burden at 1 uM after 48 hrs by May-Grunwald-Geimsa staining; type: functional

Row | SMILES | IC50 [1] [µM] | chromatographic logD [2] | IC50 [3] [µM] | chromatographic logD [4] | inhibition at 10 µM [5] [%] | IC50 [6] [µM] | selectivity ratio [7] | IC50 [8] [µM] | inhibition [9] | inhibition at 1 µM [10] [%]
1 | Clc1cccc(-c2nc3ccccn3c2-c2ccccc2)c1 | > 10 | 5.25 | > 10 | 3.91 | 94 | 5 | 1.14 | 4.4 |  | 
2 | c1ccc(-c2nc3ccccn3c2-c2ccsc2)cc1 |  |  |  |  |  | 35 | 2.45 | 14.3 |  | 
3 | CC(C)(C)C(=O)Oc1ccc(-c2c(-c3ccccc3)nc3ccccn23)cc1 | > 10 | 5.9 | > 10 | 4.04 | 95 | 38 | 5.43 | 7 | inactive | 
4 | Oc1ccc(-c2c(-c3ccccc3)nc3ccccn23)cc1 |  |  |  |  |  | 16 | 0.4 | 40 |  | 
5 | Fc1ccccc1-c1nc2ccccn2c1-c1ccccc1 |  |  |  |  |  | 18 | 0.46 | 39 |  | 
6 | Fc1ccc(-c2nc3ccccn3c2-c2ccccc2)cc1 |  |  |  |  |  | 72 | 3.13 | 23 |  | 
7 | O=[N+]([O-])c1ccc(-c2c(-c3ccccc3)nc3ccccn23)cc1 | > 10 | 4.35 | > 10 | 3.29 | 68 | 27 | 5.51 | 4.9 |  | 
8 | O=[N+]([O-])c1ccc(-c2nc3ccccn3c2-c2ccccc2)cc1 | > 10 | 4.65 | > 10 | 4.2 | 84 | 554 | 18.5 | 30 | inactive | 
9 | N=C(N)c1ccc(OCCCCCOc2ccc(C(=N)N)cc2)cc1 [PENTAMIDINE] |  |  |  |  | 99 | 15 | 3.13 | 4.8 |  | 
10 | Clc1cc(Cl)cc(-c2c(-c3ccccc3)nc3ccccn23)c1 | > 10 | 5.88 | > 10 | 4.53 | 79 | 18 | 2.34 | 7.7 |  | 
11 | CCOC(=O)c1ccc(-c2nc3ccccn3c2-c2ccccc2)cc1 | > 10 | 5.46 | > 10 | 4.26 | 86 | 346 | 8.65 | 40 | inactive | 
12 | CC(=O)Oc1ccc(-c2c(-c3ccccc3)nc3ccccn23)cc1 |  |  |  |  |  | 40 | 2.5 | 16 |  | 
13 | c1ccc(-c2nc3ccccn3c2-c2cccnc2)cc1 |  |  |  |  |  | 4 | 0.18 | 22.5 |  | 
14 | c1ccc(-c2nc3ccccn3c2-c2ccccc2)cc1 | > 10 | 4.5 | > 10 | 2.15 | 84 | 31 | 1.38 | 22.5 |  | 
15 | Cc1ccc(-c2c(-c3ccccc3)nc3ccccn23)cc1 | > 10 | 5.13 | > 10 | 2.61 | 96 | 4 | 1 | 4 |  | 
16 | N#Cc1ccc(-c2c(-c3ccccc3)nc3ccccn23)cc1 |  |  |  |  |  |  |  | > 100 |  | 

Row | SMILES | IC50 [1] [µM] | chromatographic logD [2] | IC50 [3] [µM] | chromatographic logD [4] | inhibition at 10 µM [5] [%] | IC50 [6] [µM] | selectivity ratio [7] | IC50 [8] [µM] | inhibition [9] | inhibition at 1 µM [10] [%]
17 | Fc1ccc(-c2nc3ccccn3c2-c2cccnc2)cc1 |  |  |  |  |  | 87 | 2.27 | 38.3 |  | 
18 | Clc1cc(Cl)cc(-c2nc3ccccn3c2-c2cccnc2)c1 |  |  |  |  |  | 28 | 0.89 | 31.4 |  | 
19 | COc1ccccc1-c1nc2ccccn2c1-c1ccccc1 |  |  |  |  |  | 24 | 1.32 | 18.2 |  | 
20 | CCOC(=O)c1ccc(-c2c(-c3ccccc3)nc3ccccn23)cc1 | 7.1 | 5.19 | 4 | 3.59 | 18 | 5 | 0.96 | 5.2 |  | 
21 | c1ccc(-c2nc3ccccn3c2-c2ccncc2)cc1 | 0.25 | 2.87 | 0.3 | 2.03 | 32 | 25 | 3.85 | 6.5 |  | 
22 | COc1ccc(-c2nc3ccccn3c2-c2cccc([N+](=O)[O-])c2)cc1 |  |  |  |  |  | 30 | 2.14 | 14 |  | 
23 | O=[N+]([O-])c1cccc(-c2c(-c3ccc(F)cc3)nc3ccccn23)c1 |  |  |  |  |  |  |  | > 100 |  | 
24 | NC(=O)c1ccc(-c2c(-c3ccccc3)nc3ccccn23)cc1 |  |  |  |  |  | 27 | 1 | 27 |  | 
25 | c1ccc(-c2nc3ccccn3c2-c2cncnc2)cc1 |  |  |  |  |  |  |  | > 100 |  | 
26 | COc1ccc(-c2c(-c3ccccc3)nc3ccccn23)cc1 | 0.63 | 4.58 | 1.2 | 2.31 | 71 | 14 | 1.92 | 7.2 |  | 
27 | COc1ccc(-c2nc3ccccn3c2-c2ccccc2)cc1 | > 10 | 4.59 | > 10 | 2.04 | 85 | 48 | 1.8 | 26.6 |  | 
28 | Fc1ccccc1-c1nc2ccccn2c1-c1cccnc1 |  |  |  |  |  | 29 | 0.83 | 34.8 |  | 
29 | O=C(O)c1ccc(-c2c(-c3ccccc3)nc3ccccn23)cc1 |  |  |  |  |  |  |  | > 100 |  | 
30 | Clc1cc(Cl)cc(-c2nc3ccccn3c2-c2ccccc2)c1 | > 10 | 6.1 | > 10 | 5.58 |  | 67 | 1.71 | 39 | inactive | 71
31 | Nc1ccc(-c2c(-c3ccccc3)nc3ccccn23)cc1 |  |  |  |  |  | 28.1 | 0.65 | 43 |  | 
